Data set [1] relates to Mus musculus. The data set can be described thus: Toxicity in DBA/1J mouse model of collagen-induced arthritis inflammation assessed as reduction in body weight at 8.3 mg/kg, ip administered daily for 14 days starting from day 27 post disease onset. The data set is classed as organism-based. The note with it: in vivo, 336 h.
The nature of data set [2]: Prodrug activation in 20% DMSO/PBS assessed as 0.5 mM H2O2-mediated methotrexate formation by measuring prodrug half life at 100 uM at 37 degC, pH 7.4 by RP-UPLC-MS analysis. The note with it: buffer, pH 7.4, 100 µM. The data set is classed as physicochemical. In outline:
(§1)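 Prodrug at 100 µM in 20% DMSO/PBS (pH 7.4) with diclofenac internal standard was incubated at 37 °C with shaking, with H2O2 at 0.25–10 mM or PBS only (stability control). Samples were taken from 5 min to 24 h. Percent remaining compound and MTX formation were read by RP-UPLC at 306 nm. Runs were in triplicate and t1/2 is given ± SD.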

Data set [3] deals with Mus musculus. The data set is described as follows: Anti-arthritic activity in DBA/1J mouse model of collagen-induced arthritis inflammation assessed as reduction in fore limb swelling at 8.3 mg/kg, ip administered daily for 14 days starting from day 27 post disease onset and measured 3 times per week from day 18 to 40 […]. The data set is classed as functional, organism-based. The procedure, abridged:
(§2)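 Male DBA/1J mice (8–9 weeks) were immunized intradermally near the tail base with 100 µg chicken type II collagen in CFA on day -1, with a 50 µg boost on day 21. From day 27 they received daily i.p. dosing in 2% DMSO/PBS for 14 days (n = 8/group). Blinded scoring ran three times weekly, day 18–40, at 0–15 per limb (maximum 60). Mice scoring above 45 were removed. Results are mean ± SEM, tested by one-tailed Mann–Whitney.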

Data set [4] can be described thus: Half life in 20% DMSO/PBS at 100 uM at 37 degC at pH 7.4 by RP-UPLC-MS analysis. The data set is classed as physicochemical. The procedure, abridged:
as §1

Data set [5] is described as follows: Apparent intrinsic clearance in human liver microsomes at 37 degC at pH 7.4 by RP-UPLC-MS analysis. The data set is classed as ADME, microsome. The note with it: read-out: CLH(app). The procedure, abridged:
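Pooled human liver microsomes in PBS were preincubated for 10 min at 37 °C. Compound was added from a 10 mM DMSO stock, then NADPH from a 30 mM stock, with a no-NADPH control. Aliquots taken at 0–40 min were quenched in ice-cold MeCN, centrifuged and analyzed by UPLC-MS. CL'int was derived from the in vitro t1/2 scaled by 45 mg microsomes/g liver and 20 g liver/kg body weight.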
On the technique in general: Liver microsomes are vesicles of endoplasmic reticulum, rich in cytochrome P450 enzymes.

The nature of data set [6]: Half life in human plasma at 37 degC at pH 7.4 by RP-UPLC-MS analysis. The data set is classed as ADME, cell-free. In outline:
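Reconstituted freeze-dried human plasma was diluted 1:1 with PBS (pH 7.4) and preincubated for 10 min at 37 °C. Compound was added from a 1 mg/mL DMSO stock and incubated at 37 °C. Samples at 0, 0.5, 1, 2, 4 and 8 h were quenched in ice-cold MeCN, centrifuged, and the supernatant analyzed by RP-UPLC-MS. t1/2 is from triplicates ± SD.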

The nature of data set [7]: Chemical stability in pH 7.4 PBS buffer after 24 hrs by RP-UPLC-MS analysis. The data set is classed as physicochemical. To be noted: pH 7.4, 24 h. In outline: as §1
A short description of data set [8]: Prodrug activation in 20% DMSO/PBS assessed as 5 mM H2O2-mediated methotrexate formation by measuring prodrug half life at 100 uM at 37 degC, pH 7.4 by RP-UPLC-MS analysis. The data set is classed as physicochemical. The note with it: buffer, pH 7.4, 100 µM. The procedure, abridged: as §1
The nature of data set [9]: Thermodynamic solubility in pH 7.4 PBS buffer at 2 mg sonicated for 10 mins followed by incubation at 20 degC for 15 hrs by RP-UPLC-MS analysis. The data set is classed as physicochemical. The note with it: read-out: Therm_solubility. In outline:
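Solid (2 mg) in 1 mL PBS (pH 7.4) was sonicated, shaken for 15 h at 20 °C and centrifuged. The supernatant was diluted 1:5 in DMF and quantified by RP-UPLC-MS against a 25–125 µg/mL calibration curve. Results are at least three measurements ± SD.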

A short description of data set [10]: Chemical stability in pH 7.4 PBS buffer by RP-UPLC-MS analysis. The data set is classed as physicochemical. The procedure, abridged: as §1
A short description of data set [11]: Chemical stability in 20% DMSO/PBS at 100 uM at 37 degC after 60 mins in presence of 10 mM H2O2 by RP-UPLC-MS analysis. The data set is classed as physicochemical. To be noted: buffer, 1 h. In outline:
as §1

Data set [12] has as its system Mus musculus. The data set can be described thus: Toxicity in DBA/1J mouse model of collagen-induced arthritis inflammation assessed as reduction in body weight at 7 mg/kg, ip administered daily for 14 days starting from day 27 post disease onset. To be noted: in vivo, 336 h. The data set is classed as organism-based.
Data set [13] relates to Mus musculus. The data set is described as follows: Anti-arthritic activity in DBA/1J mouse model of collagen-induced arthritis inflammation assessed as reduction in fore limb swelling at 7 mg/kg, ip administered daily for 14 days starting from day 27 post disease onset and measured 3 times per week from day 18 to 40 […]. The data set is classed as functional, organism-based. In outline:
as §2

Data set [14] in a line: Chemical stability in 20% DMSO/PBS at 100 uM at 37 degC after 60 mins in absence of H2O2 by RP-UPLC-MS analysis. The data set is classed as physicochemical. To be noted: buffer, 1 h. The procedure, abridged:
as §1

Usually half-life stands for the time in which the quantity being followed falls by half. High values mean slow loss, low ones fast loss.

Values after ≈ are worked out from the molar mass of the structure shown. Active and inactive are the calls of the source. The rule behind the calls is not given here.

Regarding `CN(Cc1cnc2nc(N)nc(N)c2n1)c1ccc(C(=O)N[C@@H](CCC(=O)N2CCSC2=O)C(=O)O)cc1`, the Activity result in the data set on Mus musculus [1] is recorded as “Non-Toxic”. For the same compound, the t1/2 worked out at 16.5 h in data set [2] and 1.7 h in [8]. In the data set on Mus musculus [3], the outcome was Active. The half-life at 100 µM in data set [4] was 116 h. In addition, the CLint scaled in data set [5] came out at 1.4 mL/min/kg. In addition, the half-life in data set [6] was 7 h. In data set [7], the Stability entry is reported as “Stable”. In data set [9], the solubility thermodynamic at 15 h amounted to 400 µg/mL (≈ 741 µM).

Turning to `CN(Cc1cnc2nc(N)nc(N)c2n1)c1ccc(C(=O)N[C@@H](CCC(=O)O)C(=O)N2CCSC2=O)cc1`, in data set [10], the Stability entry is listed as “Unstable”.

Regarding `CN(Cc1cnc2nc(N)nc(N)c2n1)c1ccc(C(=O)N[C@@H](CCC(=O)O)C(=O)O)cc1` [METHOTREXATE], the Stability result in data set [11] and in [14] was “Stable” each time. Moreover, the Activity entry in the data set with Mus musculus [12] is reported as “Toxic”. The outcome with Mus musculus [13] was Active.

These data come from ChEMBL document CHEMBL4270574, “Methotrexate prodrugs sensitive to reactive oxygen species for the improved treatment of rheumatoid arthritis” (Eur J Med Chem, 2018).
